Experiments:
[1] = biological target: T1, Heat shock factor protein 1 (Homo sapiens, UniProt Q00613); experiment: Amplification of HSF1 transcriptional activity in human heat shock-induced HeLa cells assessed as granule formation treated 1 hr before heat shock challenge measured after 2 hrs without recovery time by immunocytochemical staining
T1 sequence (Q00613 whole entry): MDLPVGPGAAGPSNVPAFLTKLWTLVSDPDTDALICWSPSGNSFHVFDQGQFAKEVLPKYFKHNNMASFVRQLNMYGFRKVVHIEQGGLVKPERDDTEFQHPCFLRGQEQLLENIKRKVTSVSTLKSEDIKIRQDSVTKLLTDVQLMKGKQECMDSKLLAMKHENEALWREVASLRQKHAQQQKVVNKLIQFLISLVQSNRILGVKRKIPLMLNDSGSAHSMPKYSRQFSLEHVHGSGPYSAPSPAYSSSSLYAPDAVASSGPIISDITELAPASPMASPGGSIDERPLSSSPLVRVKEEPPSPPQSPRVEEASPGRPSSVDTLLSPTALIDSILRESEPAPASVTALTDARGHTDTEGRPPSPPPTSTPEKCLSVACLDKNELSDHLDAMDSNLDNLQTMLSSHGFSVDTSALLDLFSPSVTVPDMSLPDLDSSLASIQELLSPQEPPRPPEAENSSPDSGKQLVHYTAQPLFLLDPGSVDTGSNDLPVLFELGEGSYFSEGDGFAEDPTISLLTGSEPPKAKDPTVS
Summary of the method: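 HeLa cells given compound 1 h before mild heat shock at 41 °C for 2 h, no recovery; compound diluted 200-fold, 0.3 to 80 µM. Unstressed control plates kept at 37 °C for 3 h. HSF1 immunocytochemical staining, imaged at 10×.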

[2] = biological target: T1, Heat shock factor protein 1; experiment: Amplification of HSF1 transcriptional activity in human HeLa cells assessed as granule formation pretreated for 3 hrs by immunocytochemical staining
Summary of the method: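 HeLa cells pretreated with compound 1 h, then mild heat shock 41 °C for 2 h, no recovery; control arm pretreated 3 h at 37 °C without heat shock. Compound diluted 200-fold, 0.3 to 80 µM range.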

[3] = Amplification of HSF1 transcriptional activity in human heat shock-induced HeLa cells assessed as granule formation treated 1 hr before heat shock challenge measured after 2 hrs without recovery time by immunocytochemical staining

SMILES	EC50 [3] [µM]	further results
C=c1c(O)c(O)cc2c1=CC=C1[C@@]2(C)CC[C@@]2(C)[C@@H]3C[C@](C)(C(=O)O)CC[C@]3(C)CC[C@]12C		EC50 [1]: 1.1 µM; EC50 [2]: 2.6 µM
CCCCn1nc(-c2ncc[nH]2)nc2c(=O)n(C)c(=O)nc1-2 [1-butyl-3-(1H-imidazol-2-yl)-6-methylpyrimido[5,4-e][1,2,4]triazine-5,7(1H,6H)-dione]	7.7	
CCCCn1nc(-c2ccc(C)o2)[n+]([O-])c2c(=O)n(C)c(=O)nc1-2 [1-butyl-6-methyl-3-(5-methylfuran-2-yl)-5,7-dioxo-1,5,6,7-tetrahydropyrimido[5,4-e][1,2,4]triazine 4-oxide]	10	
CCCCn1nc(-c2ccc(C)o2)nc2c(=O)n(C)c(=O)nc1-2 [1-butyl-6-methyl-3-(5-methylfuran-2-yl)pyrimido[5,4-e][1,2,4]triazine-5,7(1H,6H)-dione]	9.9	
CCCCn1nc(-c2ccc(C)s2)[n+]([O-])c2c(=O)n(C)c(=O)nc1-2 [1-butyl-6-methyl-3-(5-methylthiophen-2-yl)-5,7-dioxo-1,5,6,7-tetrahydropyrimido[5,4-e][1,2,4]triazine 4-oxide]	8.6	
CCCCn1nc(-c2ccc(C)s2)nc2c(=O)n(C)c(=O)nc1-2 [1-butyl-6-methyl-3-(5-methylthiophen-2-yl)pyrimido[5,4-e][1,2,4]triazine-5,7(1H,6H)-dione]	16.8	
CCCCn1nc(-c2nccs2)nc2c(=O)n(C)c(=O)nc1-2 [1-butyl-6-methyl-3-(thiazol-2-yl)pyrimido[5,4-e][1,2,4]triazine-5,7(1H,6H)-dione]	2.1	
CCn1nc(-c2ncc[nH]2)nc2c(=O)n(C)c(=O)nc1-2 [1-ethyl-3-(1H-imidazol-2-yl)-6-methylpyrimido[5,4-e][1,2,4]triazine-5,7(1H,6H)-dione]	39.8	
CCn1nc(-c2ccco2)nc2c(=O)n(C)c(=O)nc1-2 [1-ethyl-3-(furan-2-yl)-6-methylpyrimido[5,4-e][1,2,4]triazine-5,7(1H,6H)-dione]	10.1	
CCn1nc(-c2ccc[nH]2)nc2c(=O)n(C)c(=O)nc1-2 [1-ethyl-6-methyl-3-(1H-pyrrol-2-yl)pyrimido[5,4-e][1,2,4]triazine-5,7(1H,6H)-dione]	35	
CCn1nc(-c2ccc(C)o2)[n+]([O-])c2c(=O)n(C)c(=O)nc1-2 [1-ethyl-6-methyl-3-(5-methylfuran-2-yl)-5,7-dioxo-1,5,6,7-tetrahydropyrimido[5,4-e][1,2,4]triazine 4-oxide]	20.6	
CCn1nc(-c2ccc(C)o2)nc2c(=O)n(C)c(=O)nc1-2 [1-ethyl-6-methyl-3-(5-methylfuran-2-yl)pyrimido[5,4-e][1,2,4]triazine-5,7(1H,6H)-dione]	46.3	
CCn1nc(-c2ccc(C)s2)[n+]([O-])c2c(=O)n(C)c(=O)nc1-2 [1-ethyl-6-methyl-3-(5-methylthiophen-2-yl)-5,7-dioxo-1,5,6,7-tetrahydropyrimido[5,4-e][1,2,4]triazine 4-oxide]	11.6	
CCn1nc(-c2cccs2)nc2c(=O)n(C)c(=O)nc1-2 [1-ethyl-6-methyl-3-thiophen-2-yl-pyrimido[5,4-e][1,2,4]triazine-5,7-dione]	5.1	
CCn1nc(-c2ccc[nH]2)[n+]([O-])c2c(=O)n(C)c(=O)nc1-2 [1-ethyl-6-methyl-5,7-dioxo-3-(1H-pyrrol-2-yl)-1,5,6,7-tetrahydropyrimido[5,4-e][1,2,4]triazine 4-oxide]	24.7	

Continued, in another order:

EC50 [3] [µM]	SMILES	further results
2.5	CCCCn1nc(-c2ccc3ccccc3n2)nc2c(=O)n(C)c(=O)nc1-2 [1-butyl-6-methyl-3-(quinolin-2-yl)pyrimido[5,4-e][1,2,4]triazine-5,7(1H,6H)-dione]	
14.8	CCCCn1nc(-c2ccccc2)nc2c(=O)n(C)c(=O)nc1-2 [1-butyl-6-methyl-3-phenylpyrimido[5,4-e][1,2,4]triazine-5,7(1H,6H)-dione]	
17.3	CCn1nc(-c2ccc(C)s2)nc2c(=O)n(C)c(=O)nc1-2 [1-ethyl-6-methyl-3-(5-methylthiophen-2-yl)pyrimido[5,4-e][1,2,4]triazine-5,7(1H,6H)-dione]	
40.8	CCCCn1nc(-c2nc3ccccc3[nH]2)nc2c(=O)n(C)c(=O)nc1-2 [3-(1H-benzo[d]imidazol-2-yl)-1-butyl-6-methylpyrimido[5,4-e][1,2,4]triazine-5,7(1H,6H)-dione]	
14	Cn1c(=O)nc2n(Cc3ccc(F)cc3)nc(-c3nc4ccccc4s3)nc-2c1=O [3-(benzo[d]thiazol-2-yl)-1-(4-fluorobenzyl)-6-methylpyrimido[5,4-e][1,2,4]triazine-5,7(1H,6H)-dione]	
4.1	Cn1c(=O)nc2n(Cc3ccccc3)nc(-c3nc4ccccc4s3)nc-2c1=O [3-(benzo[d]thiazol-2-yl)-1-benzyl-6-methylpyrimido[5,4-e][1,2,4]triazine-5,7(1H,6H)-dione]	
1.3	CC(C)Cn1nc(-c2nc3ccccc3s2)nc2c(=O)n(C)c(=O)nc1-2 [3-(benzo[d]thiazol-2-yl)-1-isobutyl-6-methylpyrimido[5,4-e][1,2,4]triazine-5,7(1H,6H)-dione]	
2.5	CC(C)CCn1nc(-c2nc3ccccc3s2)nc2c(=O)n(C)c(=O)nc1-2 [3-(benzo[d]thiazol-2-yl)-1-isopentyl-6-methylpyrimido[5,4-e][1,2,4]triazine-5,7(1H,6H)-dione]	

Reference: BindingDB's records for doi:10.1016/j.bmcl.2009.05.073 (Cytrx, 2009)
